In ChEMBL document CHEMBL4190346, “Structure-based design, synthesis, and biological evaluation of withaferin A-analogues as potent apoptotic inducers” (Eur J Med Chem, 2017):
Activity calls are given as the source filed them. No cut-off for these calls is given here.

Experiments:
HeLa [1] = assay: Cytotoxicity against human HeLa cells assessed as reduction in cell viability using compound addition to cell culture cells in lag phase of growth and incubated for 48 hrs by MTT assay; type: functional, cell-based; settings: Homo sapiens, HeLa, 48 h; read-out: IC50
HeLa [2] = assay: Cytotoxicity against human HeLa cells assessed as reduction in cell viability using compound addition to cell culture cells in log phase of growth and incubated for 48 hrs by MTT assay; type: functional, cell-based; settings: Homo sapiens, HeLa, 48 h; read-out: IC50
A549 [3] = assay: Cytotoxicity against human A549 cells assessed as reduction in cell viability using compound addition to cell culture cells in lag phase of growth and incubated for 48 hrs by MTT assay; type: functional, cell-based; settings: Homo sapiens, A549, 48 h; read-out: IC50
A549 [4] = assay: Cytotoxicity against human A549 cells assessed as reduction in cell viability using compound addition to cell culture cells in log phase of growth and incubated for 48 hrs by MTT assay; type: functional, cell-based; settings: Homo sapiens, A549, 48 h; read-out: IC50
MCF7 [5] = assay: Cytotoxicity against human MCF7 cells assessed as reduction in cell viability using compound addition to cell culture cells in lag phase of growth and incubated for 48 hrs by MTT assay; type: functional, cell-based; settings: Homo sapiens, MCF7, 48 h; read-out: IC50
MCF7 [6] = assay: Cytotoxicity against human MCF7 cells assessed as reduction in cell viability using compound addition to cell culture cells in log phase of growth and incubated for 48 hrs by MTT assay; type: functional, cell-based; settings: Homo sapiens, MCF7, 48 h; read-out: IC50
Vero [7] = assay: Cytotoxicity against African green monkey Vero cells assessed as reduction in cell viability using compound addition to cell culture cells in lag phase of growth and incubated for 48 hrs by MTT assay; type: cell-based, Chlorocebus sabaeus; settings: Chlorocebus sabaeus, Vero, 48 h; read-out: IC50
Vero [8] = assay: Cytotoxicity against African green monkey Vero cells assessed as reduction in cell viability using compound addition to cell culture cells in log phase of growth and incubated for 48 hrs by MTT assay; type: cell-based, Chlorocebus sabaeus; settings: Chlorocebus sabaeus, Vero, 48 h; read-out: IC50
MCF7 [9] = assay: Ratio of IC50 for cytotoxicity against human MCF7 cells using compound addition to cell culture cells in lag phase of growth and incubated for 48 hrs by MTT assay to IC50 for cytotoxicity against human MCF7 cells using compound addition to cell culture cells in log phase of growth and incubated for 48 hrs by MTT assay; type: functional
HeLa [10] = assay: Induction of apoptosis in human HeLa cells assessed as increase in caspase-3 activity by measuring pNA release level at 8 uM incubated for 4 hrs using c-DEVD-pNA substrate by colorimetric assay; type: functional
How it was run: (§1)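 HeLa cells in DMEM with 10% FBS were exposed for 4 h (fixed 24 or 32 level for 8 h). Staurosporine for 4 h served as the positive control. Cells were lysed at 4 °C for 10 min and centrifuged, and supernatant protein was measured by Bradford. Caspase-3 activity was read colorimetrically as nmol pNA/min/mL, with treated/untreated OD ratios. Values are means ± SD of three independent experiments in triplicate.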

HeLa [11] = assay: Induction of apoptosis in human HeLa cells assessed as increase in caspase-3 activity by measuring pNA release level at 12 uM incubated for 4 hrs using c-DEVD-pNA substrate by colorimetric assay; type: functional; how it was run: as §1
HeLa [12] = assay: Induction of apoptosis in human HeLa cells assessed as increase in caspase-3 activity by measuring pNA release level at 16 uM incubated for 4 hrs using c-DEVD-pNA substrate by colorimetric assay; type: functional; how it was run: as §1
HeLa [13] = assay: Induction of apoptosis in human HeLa cells assessed as increase in caspase-3 activity by measuring pNA release level at 24 uM incubated for 4 hrs using c-DEVD-pNA substrate by colorimetric assay; type: functional; how it was run: as §1
HeLa [14] = assay: Induction of apoptosis in human HeLa cells assessed as increase in caspase-3 activity by measuring pNA release level at 32 uM incubated for 4 hrs using c-DEVD-pNA substrate by colorimetric assay; type: functional; how it was run: as §1
HeLa [15] = assay: Induction of apoptosis in human HeLa cells assessed as reduction in cellular adhesion at 32 uM incubated for 4 hrs by light microscopy
HeLa [16] = assay: Induction of apoptosis in human HeLa cells assessed as reduction in cellular integrity at 32 uM incubated for 4 hrs by light microscopy
HeLa [17] = assay: Induction of cell cycle arrest in human HeLa cells assessed increase in subG1 phase accumulation at 24 uM incubated for 12 hrs by 33342 propidium iodide based flow cytometry relative to untreated control; type: functional
HeLa [18] = assay: Induction of cell cycle arrest in human HeLa cells assessed increase in hypoploid phase accumulation at 24 uM incubated for 12 hrs by […] propidium iodide based flow cytometry relative to untreated control; type: functional
HeLa [19] = assay: Induction of apoptosis in human HeLa cells assessed increase in phosphatidylserine externalization at 2 uM incubated for 4 hrs by annexin V and propidium iodide staining based flow cytometry; type: functional, cell-based
HeLa [20] = assay: Induction of apoptosis in human HeLa cells assessed as increase in caspase-3 activity by measuring pNA release level at 24 uM incubated for 8 hrs using c-DEVD-pNA substrate by colorimetric assay; type: functional; how it was run: as §1
[21] = Selectivity index, ratio of IC50 for African green monkey Vero cells to IC50 for human HeLa cells; type: toxicity; settings: Vero cells and HeLa cells, read-out: Ratio IC50
HeLa [22] = assay: Induction of apoptosis in human HeLa cells assessed increase in DNA fragmentation at 16 uM incubated for 12 hrs by ethidium bromide staining based agarose gel electrophoresis; type: functional, cell-based
How it was run: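 HeLa cells were incubated with the compounds at varying concentrations for 12 or 24 h. Controls were DMSO (solvent) and staurosporine 2 µM (positive). Adherent and floating cells were pooled, centrifuged at 500 g and washed twice in cold PBS. Genomic DNA was extracted with a kit, run on 1.8% agarose, stained with ethidium bromide and viewed under UV.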

HeLa [23] = assay: Induction of apoptosis in human HeLa cells assessed increase in apoptotic nuclei formation at 8 uM incubated for 12 hrs by Hoechst 33342 staining based fluorescence microscopy; type: functional
HeLa [24] = assay: Induction of cell cycle arrest in human HeLa cells assessed increase in subG1 phase accumulation at 24 uM incubated for 12 hrs by 33342 propidium iodide based flow cytometry relative to Withaferin A; type: functional
How it was run: (§2)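 HeLa cells (1–2 × 10^6 per well) were exposed for 12 h at 24 µM, or at 16 µM over a time course. Adherent and floating cells were pooled, washed in ice-cold PBS, and fixed/permeabilized overnight in ice-cold 70% ethanol. DNA was stained with propidium iodide and G1, G2/M and sub-G1 (hypoploid) fractions were read by flow cytometry. Results are from ≥3 independent experiments in triplicate.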

HeLa [25] = assay: Induction of cell cycle arrest in human HeLa cells assessed increase in subG1 phase accumulation at 16 uM by 33342 propidium iodide based flow cytometry relative to untreated control; type: functional; settings: TDE = time-dependent effect; how it was run: as §2
HeLa [26] = assay: Induction of cell cycle arrest in human HeLa cells assessed reduction in G2/M phase accumulation at 16 uM by 33342 propidium iodide based flow cytometry relative to untreated control; type: functional; settings: TDE = time-dependent effect; how it was run: as §2
HeLa [27] = assay: Induction of cell cycle arrest in human HeLa cells assessed accumulation at G2/M phase at 16 uM incubated for 24 hrs by 33342 propidium iodide based flow cytometry relative to untreated control; type: functional; settings: in the assay text read “accumulation at sub-G1 phase” for “accumulation at G2/M phase”; how it was run: as §2
HeLa [28] = assay: Induction of early apoptosis in human HeLa cells at 4 uM incubated for 1 hr by annexin V and propidium iodide staining based flow cytometry; type: functional, cell-based
HeLa [29] = assay: Induction of late apoptosis in human HeLa cells at 8 uM incubated for 1 hr by annexin V and propidium iodide staining based flow cytometry; type: functional, cell-based

SMILES | IC50 (HeLa [1]) | IC50 (HeLa [2]) | IC50 (A549 [3]) | IC50 (A549 [4]) | IC50 (MCF7 [5]) | IC50 (MCF7 [6]) | IC50 (Vero [7]) | IC50 (Vero [8]) | Ratio IC50 (MCF7 [9]) | Activity (HeLa [10]) | Activity (HeLa [11]) | Activity (HeLa [12]) | Activity (HeLa [13]) | Activity (HeLa [14]) | fold change (FC) (HeLa [17]) | Activity (HeLa [18]) | Activity (HeLa [20]) | also measured
CC1=C(COC(=O)c2ccccc2)C(=O)O[C@@H]([C@@H](C)[C@H]2CC[C@H]3[C@@H]4C[C@H]5O[C@]56C(=O)C=CC(=O)[C@]6(C)[C@H]4CC[C@]23C)C1 | 2600 nM | 1900 nM | 3200 nM | 2300 nM | 5400 nM | 1100 nM | 3100 nM | 700 nM | >3 | 0.65 nmol/min/mL | 0.4 nmol/min/mL | 0.67 nmol/min/mL | 1.05 nmol/min/mL | 0.61 nmol/min/mL | – | – | – | Activity (HeLa [15]): Active; Activity (HeLa [16]): Active
CC1=C(CO)C(=O)O[C@@H]([C@@H](C)[C@H]2CC[C@H]3[C@@H]4C[C@H]5O[C@]56[C@@H](O)C=CC(=O)[C@]6(C)[C@H]4CC[C@]23C)C1 [WITHAFERIN A] | – | 6300 nM | – | 10100 nM | – | 1300 nM | – | 6600 nM | 2.8 | 0.35 nmol/min/mL | 0.41 nmol/min/mL | 0.47 nmol/min/mL | 0.55 nmol/min/mL | 1.12 nmol/min/mL | 4 - 6 | 11.3% | 0.6 to 1.9 nmol/min/mL | Activity (HeLa [19]): Active
CC1=C(COC(=O)c2ccccc2)C(=O)O[C@@H]([C@@H](C)[C@H]2CC[C@H]3[C@@H]4C[C@H]5O[C@]56[C@@H](O)C=CC(=O)[C@]6(C)[C@H]4CC[C@]23C)C1 | 800 nM | 1600 nM | 1000 nM | 1500 nM | 300 nM | 700 nM | 200 nM | 500 nM | – | 0.32 nmol/min/mL | 0.52 nmol/min/mL | 0.67 nmol/min/mL | 1.16 nmol/min/mL | 0.85 nmol/min/mL | 4 - 6 | 22.1% | 1.7 to 2 nmol/min/mL | selectivity ratio [21]: 2.5; Activity (HeLa [22]): Active; Activity (HeLa [23]): 28%; fold change (FC) (HeLa [24]): 2; Activity (HeLa [25]): Tde; Activity (HeLa [26]): Tde; Activity (HeLa [27]): 37.8%; Activity (HeLa [28]): Active; Activity (HeLa [29]): Active
